# Screens (PubChem)
# STAT3 blocker: reduces IL-6 driven STAT3 reporter signal; hit rate 0.89% among 190,000; U3A cells, IL-6 STAT3-luciferase reporter, luminescence; host cell line lacks STAT1; AID 862; inhibition, % at 5.5 µM;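 active means inhibition above the mean inhibition across all screened compounds plus 3 SD, cut at about 44% in these data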;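 further: 0% = DMSO only wells and 100% = 100 µM nifuroxazide control wells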
# STAT3 act: activators of IL-6 induced STAT3 signaling. U3A cells, IL-6 STAT3-luciferase reporter, luminescence; 100% = signal with IL-6 EC80 alone. activation (% of control), % at 5.6 µM. AID 871. hit rate 0.91% among 190,000;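 active means activation above the screen-wide mean of compound activation plus 3 SD, cut at about 130% in these data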;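 further: 0% = background luminescence of wells with medium and substrate only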
#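 Test system: human U3A cells carrying STAT3-luciferase construct; control set: IL-6-only wells as 100% reference; timing: compound pre-incubation 1 h before IL-6, then 6 h stimulation at 37 °C; also added: IL-6 stimulus at 33 ng/mL final; evaluation: % activation versus median of IL-6-stimulated wells; detection: reporter luminescence signal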
# APP 5'UTR act: APP 5'UTR luciferase reporter activation; SH-SY5Y APP 5'UTR luciferase reporter, luminescence; zero percent = DMSO vehicle wells; activation, % at 2 µM; hit rate 1% among 190,000;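 active means activation above a set limit, based on mean plus 3 SD of controls, cut at about 140% in these data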
# NF-kB neuron act: NF-kB expression increase, human neuronal cells | NF-kB reporter expression; stronger effect = higher value | fold change at 12.5 µM | hit rate 1.6% among 190,000; in the data active means fold change above about 3.3
# STAT1 blocker: reduces IFN-gamma driven STAT1 reporter signal; NIH 3T3 STAT1-luciferase reporter, luminescence; inhibition, % at 5.5 µM; hit rate 0.35% among 200,000; AID 920;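 active means inhibition above a set limit, the mean inhibition across all tested compounds plus 3 SD, cut at about 34% in these data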;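 further: 0% = IFN-gamma with DMSO and 100% = IFN-gamma with 300 µM nifuroxazide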
# STAT1 activator: increases IFN-gamma driven STAT1 reporter signal; NIH 3T3 STAT1-luciferase reporter, luminescence; 100% = IFN-gamma alone, no compound; AID 932; hit rate 2.6% among 200,000; activation (% of control), % at 5.5 µM;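 active means activation above the screen-wide mean activation plus 3 SD, cut at about 130% in these data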;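 further: raw ratio to IFN-gamma control signal so 100% means no change and 0% no light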
# * marks the source's active call; other numbers are inactive results; / = no result given. Rows were chosen to be rich in hits. Some 5.1% of all compounds tested hit in one or more screens of this group.
SMILES,STAT3 blocker,STAT3 act,APP 5'UTR act,NF-kB neuron act,STAT1 blocker,STAT1 activator
Cc1ccc(Oc2ccc(OCC(=O)NC(CC(C)C)C(=O)O)cc2)cc1 (stereo unspecified),3,98,-6,1.1,-11,111
CCN(CC)C(=O)Cn1cc(S(=O)(=O)CC(=O)N2CCCCCC2)c2ccccc21,14,98,-1,0.98,6,94
CCc1nc(SCC(=O)Nc2nnc(CC(C)C)s2)n[nH]1,5,100,2,1.2,-4,100
O=C(Nc1ccc2c(c1)OCCO2)c1ccc2ccccc2n1,-23,130,220*,9.2*,-42,137*
O=c1c2ccccc2ncn1CCOCCOc1ccc([N+](=O)[O-])cc1,11,95,-5,1.1,-35,129*
Cc1ccc2c(c1)c1cccc3c1n2CCN3CCC(N)=O,-22,125,88,1.5,-47,143*
O=C1COc2ccc(C(=O)/C=C/c3ccccc3)cc2N1,15,87,6,3.3*,2,98
O=C(CSc1nc2ccccc2s1)N1c2ccccc2Sc2ccc(Cl)cc21,11,91,-2,1,11,90
O=C(CNC(=O)c1ccccc1)OCc1nc2ccccc2s1,-40,136*,55,0.67,-43,139*
C/C(=N/NC(=O)c1sc(NS(=O)(=O)c2ccc(C)cc2)nc1C)c1sc(N)nc1C,-2,103,-21,1,-2,99
COc1cc2ncnc(NCCc3ccccc3)c2cc1OC,13,90,-23,0.62,16,84
CC(=O)Nc1cc(-c2ccc(Cl)cc2)[nH]n1,2,101,11,2.3,-50,144*
O=C(Nc1sc2c(c1C(=O)O)CCCC2)c1cccs1,-5,107,68,2,-24,122
CN(C)/C=C/C(=O)c1cnc(-c2ccccc2)s1,24,86,102,3.8*,-34,131*
O=C(CC1Nc2ccccc2NC1=O)Nc1ccc2c(c1)OCO2 (stereo unspecified),14,90,31,1.5,-14,111
Cc1ccccc1C(=O)Nc1ccc(Cl)cn1,14,95,68,2.5,-32,129*
O=C(Nc1cc2nn(-c3ccccc3)nc2cc1Cl)c1ccco1,-43,145*,25,1.7,-36,133*
O=c1[nH]c2ccc(S(=O)(=O)N3CCCCC3)cc2[nH]c1=O,0,103,16,1.1,5,94
Cc1ccc(NS(=O)(=O)c2cc(C(=O)N3CCN(C)CC3)ccc2C)cc1C,3,102,18,1.1,1,96
O=C(c1cc2c(s1)CCCC2)N1CCN(c2ccccc2)CC1,12,99,15,1.3,-8,106
CCc1ccc(Nc2ncc3c(n2)CC(c2ccc(OC)cc2)CC3=O)cc1 (stereo unspecified),4,101,9,0.99,-8,107
COCC1CCN(Cc2nc(-c3cccs3)no2)C1 (stereo unspecified),5,101,49,/,-37,135*
CC(=O)c1cc(N2CCC(C(=O)O)CC2)ccc1[N+](=O)[O-],13,93,6,1.1,-4,104
COC(=O)c1cn(NC(=O)c2ccc([N+](=O)[O-])cc2Cl)c(=O)c2ccccc12,0,101,13,1,5,93
CCC(=O)Nc1ccccc1C(=O)OCC(=O)c1ccccc1,11,96,76,2.2,-41,138*
SMILES,STAT3 blocker,STAT3 act,APP 5'UTR act,NF-kB neuron act,STAT1 blocker,STAT1 activator
Cc1ccc(C)c(C(=O)CSc2nnnn2C(C)C)c1,16,90,-14,1.7,-10,109
COc1ccc(-c2nsc3c(N4CCCCC4C)ncnc23)cc1 (stereo unspecified),99*,16,-34,0.19,81*,24
O=C(Nc1cccc([N+](=O)[O-])c1)c1ccc2c(c1)OCCO2,-8,104,91,2.4,-44,139*
COc1ccc(NC(=O)NNC(=O)c2ccccc2-n2cccc2)cc1OC,6,100,7,1,2,97
CC(C)Sc1ncnc2c1oc1ccccc12,8,95,-1,1.2,-3,103
CC(C)n1cc(/C=C2\NC(=O)N(c3cccc(Cl)c3)C2=O)c2ccccc21,-2,105,-5,1.1,4,96
COc1ccccc1NC(=O)c1cc(Br)ccc1Cl,21,84,4,1,-7,105
O=C1CCCC/C1=C/Nc1cccc(C(F)(F)F)c1,12,98,-4,1.3,-27,123
CCOC(=O)C1CCCN(c2ncnc3c2cnn3-c2cccc(C)c2)C1 (stereo unspecified),35,73,10,0.88,-1,100
CCOc1ccc(NC(=O)CCn2c(=O)[nH]c3ccsc3c2=O)cc1,4,95,4,1.2,5,96
O=C(CNC(=O)c1ccccc1F)OCc1nc2ccccc2s1,-31,130,13,1,-21,118
Cc1ccc(NC(=O)CCn2ccc([N+](=O)[O-])n2)nc1,20,82,-6,1.2,-5,104
C=CCOC(=O)/C(=C\c1ccccc1)NC(=O)c1ccc(C)cc1,-10,114,66,0.78,-38,132*
CNC(=S)Nc1ccc(-c2nc3ccc(C)cc3s2)cc1,47*,62,172*,/,4,95
COc1cc(OC)cc(-c2cc(NC(C)=O)n[nH]2)c1,-2,102,0,1.4,2,99
COc1cc(/C=N/Nc2ccccc2[N+](=O)[O-])ccc1OC(=O)c1ccccc1F,-10,111,193*,1.7,-8,107
O=c1cc(-c2ccccc2)nc2nc(-c3ccccc3)[nH]n12,-67,159*,10,1.8,-61,156*
Cc1ccc(NC2=C/C(=N/S(=O)(=O)c3cccs3)c3ccccc3C2=O)cc1C,2,106,40,0.9,2,98
O=C(c1ccc(F)cc1)n1c(NCc2ccccc2)n[nH]c1=S,19,88,14,1.1,-13,112
O=C(O)c1cccc(COc2ccccc2Cl)c1,/,/,/,15*,/,/
CCCC(=O)N1CCN(c2ccc(NC(=O)c3cc4ccccc4o3)cc2)CC1,30,78,-7,0.29,0,100
CCN=c1scc(-c2ccccc2)n1/N=C/c1ccccn1,45*,61,166*,3,-76,170*
CCOC(=O)N1CCN(c2nc(C)cc(C(F)(F)F)n2)CC1,18,88,24,4.9*,10,89
O=c1c2cc(N3CCOCC3)ccc2[nH]c(=S)n1CCc1ccccc1,30,82,14,1.8,-36,132*
O=C(Nc1ccccc1C(=O)N1CCOCC1)c1noc2c1CCCC2,-10,111,-22,1,-4,102
